The source made the active and inactive calls. The rule behind the calls is not given here.
What was measured:
[1] = molecular target: T1, Glucocorticoid receptor (Homo sapiens) (UniProt P04150); assay: Agonist activity at recombinant glucocorticoid receptor LBD expressed in HEK293T cells co-expressing GAL4 DBD at 20 uM by transactivation assay; type: functional, cell-based; details: HEK-293T
T1 sequence (whole entry): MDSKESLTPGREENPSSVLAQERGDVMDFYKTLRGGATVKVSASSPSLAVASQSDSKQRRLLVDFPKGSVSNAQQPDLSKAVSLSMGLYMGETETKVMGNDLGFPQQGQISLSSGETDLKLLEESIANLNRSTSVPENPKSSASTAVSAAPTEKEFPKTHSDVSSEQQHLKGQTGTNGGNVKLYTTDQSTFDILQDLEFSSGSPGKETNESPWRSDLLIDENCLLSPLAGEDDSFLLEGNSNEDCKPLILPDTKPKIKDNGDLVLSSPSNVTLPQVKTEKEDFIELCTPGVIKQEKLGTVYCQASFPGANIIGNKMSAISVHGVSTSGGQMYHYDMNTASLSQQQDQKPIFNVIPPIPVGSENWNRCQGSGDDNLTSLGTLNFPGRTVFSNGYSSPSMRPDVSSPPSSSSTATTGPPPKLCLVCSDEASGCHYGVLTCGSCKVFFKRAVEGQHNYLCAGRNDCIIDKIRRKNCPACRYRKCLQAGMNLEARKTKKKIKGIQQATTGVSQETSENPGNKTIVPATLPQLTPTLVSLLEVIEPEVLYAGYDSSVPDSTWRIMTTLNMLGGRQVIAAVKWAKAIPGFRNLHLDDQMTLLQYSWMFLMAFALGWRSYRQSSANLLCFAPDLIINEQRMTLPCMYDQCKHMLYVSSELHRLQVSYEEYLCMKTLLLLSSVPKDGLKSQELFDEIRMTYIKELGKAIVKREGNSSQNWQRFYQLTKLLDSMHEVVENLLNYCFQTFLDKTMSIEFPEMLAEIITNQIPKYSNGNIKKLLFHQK
Procedure, shortened: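 One-hybrid assay in HEK293T cells cotransfected with a Gal4 DBD–NR-LBD fusion (RXRα, LXRα, GR, PR, PPARδ or PPARγ) plus UAS-TK-Luc reporter. Compound was 20 μM, given alone or with agonist: 9cRA 0.1 μM (RXRα), TO901317 0.5 μM (LXRα), dexamethasone 50 nM (GR), progesterone 100 nM (PR), GW1516 10 μM (PPARδ), rosiglitazone 10 μM (PPARγ). Luciferase read-out; three independent experiments.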

[2] = organism: Homo sapiens; assay: Ratio of Z-guggulsterone IC50 to compound IC50 for GST-tagged human recombinant FXRalphaLBD
[3] = test system: HEK-293T; assay: Agonist activity at FXRalpha/RXRalpha expressed in HEK293T cells co-expressing GAL4 DBD after 18 hrs by luciferase based transactivation assay; type: functional, cell-based; details: Homo sapiens
Procedure, shortened: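 FXR transactivation in HEK293T cells transiently transfected with pcDNA3.1-FXRα, pcDNA3.1-RXRα, pGL3-FXRE-Luc and pRL-SV40 Renilla vector. Medium was replaced 6 h after transfection with medium holding compound at varied concentrations, with or without 20 μM CDCA, for 18 h. Read-out was dual-luciferase. Three independent experiments.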

[4] = test system: Mus musculus; assay: Reduction of total serum cholesterol level in cholesterol-fed C57BL/6 mouse at 50 to 100 mg/kg, po after 10 days; type: functional; design: scale not given: the % may be the effect or the level left; details: dose mg/kg 50-100
Procedure, shortened: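 Male C57BL/6 mice, 8–12 weeks old, were randomized into five groups of nine. Control mice had ground chow; the other groups had chow with 2% cholesterol. Compound (50 or 100 mg/kg) or reference (100 mg/kg) was suspended in 0.5% CMC-Na and given by oral gavage; control and vehicle mice got 0.5% CMC-Na. Serum and hepatic triglyceride and total cholesterol were measured.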

[5] = molecular target: T2, Bile acid receptor (Homo sapiens) (UniProt Q96RI1); assay: Antagonist activity at human FXR in human HepG2 cells assessed as reduction in cholesterol level after 24 hrs; type: functional, cell-based
T2 sequence (whole entry): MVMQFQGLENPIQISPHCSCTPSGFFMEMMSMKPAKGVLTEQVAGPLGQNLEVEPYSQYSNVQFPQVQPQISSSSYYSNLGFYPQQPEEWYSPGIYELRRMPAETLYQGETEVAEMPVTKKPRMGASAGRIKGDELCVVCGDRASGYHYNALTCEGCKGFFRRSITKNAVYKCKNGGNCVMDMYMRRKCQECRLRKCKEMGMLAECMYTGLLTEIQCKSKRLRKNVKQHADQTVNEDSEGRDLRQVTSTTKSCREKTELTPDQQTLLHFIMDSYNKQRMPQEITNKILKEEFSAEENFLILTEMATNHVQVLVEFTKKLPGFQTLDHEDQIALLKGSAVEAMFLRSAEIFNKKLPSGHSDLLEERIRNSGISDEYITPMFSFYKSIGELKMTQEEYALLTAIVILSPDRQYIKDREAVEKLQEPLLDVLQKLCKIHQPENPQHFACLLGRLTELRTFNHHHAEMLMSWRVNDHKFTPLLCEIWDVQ
Procedure, shortened: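 HepG2 cells were serum-starved overnight in FBS-free DMEM, then given DMSO or compound for 24 h in serum-free DMEM. Cells were lysed in RIPA buffer, sonicated on ice and centrifuged at 12000 rpm, 4 °C. Triglyceride and total cholesterol in the cleared lysate were measured by kits, with total protein by BCA. At least three experiments.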

[6] = molecular target: T2, Bile acid receptor (Homo sapiens); assay: Antagonist activity at human FXR in human HepG2 cells assessed as inhibition of CDCA induced decrease of Cyp7A1 gene expression at 5 to 40 uM after 24 hrs by RT-PCR analysis; type: functional, cell-based
Procedure, shortened: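 HepG2 cells in 6-well plates were treated with varied concentrations of compound, with or without 100 μM CDCA, for 24 h. Total RNA was taken with TRIzol and cDNA made by reverse transcription. Cyp7A1, SHP, BSEP and SREBP1c mRNA were measured by quantitative RT-PCR and normalized to β-actin. Three independent experiments.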

Activity [1]: inactive
Ratio IC50 [2]: 10
inhibition [5]: Dose-dependent effect
inhibition [6]: Active
Structure (SMILES): COc1cc(/C=C2\C(=O)N(c3cccc([N+](=O)[O-])c3)N=C2c2ccccc2)ccc1O
Activity [3]: inactive
Activity [4]: 17.2%
